pIC50: −log10 of the molar value. Active and inactive are the calls of the source. The rule behind the calls is not given here.
Legend:
[1] = Toxicity against SCID mouse xenografted with human MDA-MB-231 cells assessed as change in body weight at 10 mg/kg, iv administered weekly for 21 days and measured every 3 days; assay type: organism-based; details: in vivo, 504 h, time 21 day
How it was run: (§1)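 Exponential-phase cells washed and injected subcutaneously (5 × 10^6 cells in 100 μL) into 5–6-week SCID mice. At 150–200 mm3, mice randomised to groups of 6. Oral dosing daily in water with 25% PEG400 and 5% DMSO; paclitaxel 10 mg/kg weekly by tail vein. Body weight measured every 3 days and side effects checked daily.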

[2] = test system: MDA-MB-435 (Homo sapiens); assay: Antitumor activity against human MDA-MB-435 cells xenografted in SCID mouse assessed as tumor growth inhibition at 10 mg/kg, iv administered weekly for 21 days and measured every 3 days; details: time 21.0 day
MDA-MB-231 [3] = assay: Antitumor activity against human MDA-MB-231 cells xenografted in SCID mouse assessed as tumor growth inhibition at 10 mg/kg, iv administered weekly for 21 days and measured every 3 days; assay type: functional, organism-based; details: time 21.0 day
How it was run: (§2)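 SCID mice (5−6 weeks) injected subcutaneously with 100 μL of cells at 5 × 10^7/mL. At 150−200 mm3 mice randomized, 6 per group. Oral compounds given in water with 25% PEG400 plus 5% DMSO; paclitaxel given 10 mg/kg/week iv. Tumor volume a×b²/2 and body weight measured every 3 days. Inhibition rate (c−d)/c×100% against vehicle control.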

[4] = Toxicity against SCID mouse xenografted with human MDA-MB-435 cells assessed as change in body weight at 10 mg/kg, iv administered weekly for 21 days and measured every 3 days; assay type: organism-based; details: in vivo, 504 h, time 21 day; how it was run: as §1
MDA-MB-231 [5] = assay: Induction of apoptosis in human MDA-MB-231 cells assessed as late apoptotic cells at 0.1 uM incubated for 24 hrs by annexin V-FITC and propidium iodide staining based flow cytometry analysis (reference value: 0.85 %); assay type: functional
HepG2 = assay: Antiproliferative activity against human HepG2 cells assessed as reduction in cell viability incubated for 72 hrs by MTT assay; assay type: ADME, cell-based; details: HepG2, 72 h
MDA-MB-231 [6] = assay: Inhibition of Fra1 phosphorylation in human MDA-MB-231 cells at 0.03 to 0.3 uM incubated for 20 hrs by Western blot analysis; assay type: functional, cell-based; details: dose 0.03-0.3 µM
How it was run: (§3)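 MDA-MB-231 cells treated with a series of concentrations for 20 h at 37 °C. Cells washed with ice-cold saline and lysed in RIPA buffer with protease cocktail. Lysates cleared at 12000 rpm for 10 min at 4 °C and protein quantified by Bradford. Equal protein separated by SDS-PAGE, transferred to PVDF and probed with antibodies.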

MDA-MB-231 [7] = assay: Antiproliferative activity against human MDA-MB-231 cells assessed as reduction in cell viability incubated for 72 hrs by MTT assay; assay type: functional, cell-based; details: MDA-MB-231, 72 h
How it was run: (§4)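 MTT viability assay. ATCC cell lines were grown in designated medium with 10% FBS at 37 °C, 5% CO2. Cells seeded at 1500−30000 per well and incubated 24 h, then exposed to compound (0−10 μg/mL) for 72 h. MTT added for 2−4 h. Formazan dissolved in DMSO (adherent) or acidified SDS overnight (suspension), absorbance read at 570 nm. Triplicates; IC50 calculated.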

MDA-MB-231 [8] = assay: Inhibition of colony formation in human MDA-MB-231 cells at 0.1 uM treated for 12 days by crystal violet staining based visual analysis; assay type: functional, cell-based; details: time 12.0 day
How it was run: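 MDA-MB-231 cells seeded at 5000 per well in six-well plates and treated the next day, with drug-containing medium replaced every 4 days. After 12 days, colonies fixed with methanol and stained with crystal violet, then photographed.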

MDA-MB-231 [9] = assay: Inhibition of MEK phosphorylation in human MDA-MB-231 cells at 0.03 to 0.3 uM incubated for 20 hrs by Western blot analysis; assay type: cell-based; details: dose 0.03-0.3 µM; how it was run: as §3
MDA-MB-231 [10] = assay: Induction of apoptosis in human MDA-MB-231 cells assessed as necrotic cells at 0.1 uM incubated for 24 hrs by annexin V-FITC and propidium iodide staining based flow cytometry analysis (reference value: 0.2 %); assay type: functional
MDA-MB-231 [11] = assay: Antitumor activity against human MDA-MB-231 cells xenografted in SCID mouse assessed as tumor growth inhibition at 40 mg/kg, po qd for 21 days and measured every 3 days; assay type: functional; details: dose 40.0 mg/kg/day, time 21.0 day; how it was run: as §2
MDA-MB-435 [12] = assay: Antitumor activity against human MDA-MB-435 cells xenografted in SCID mouse assessed as tumor growth inhibition at 40 mg/kg, po QD for 21 days and measured every 3 days; assay type: functional; details: dose 40.0 mg/kg/day, time 21.0 day; how it was run: as §2
MDA-MB-435 [13] = assay: Antiproliferative activity against human MDA-MB-435 cells assessed as reduction in cell viability incubated for 72 hrs by MTT assay; assay type: functional, cell-based; details: MDA-MB-435, 72 h; how it was run: as §4
MDA-MB-231 [14] = assay: Increase in cleaved caspase-3 level in human MDA-MB-231 cells at 0.03 to 0.3 uM incubated for 20 hrs by Western blot analysis; assay type: functional, cell-based; details: dose 0.03-0.3 µM
How it was run: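 MDA-MB-231 cells given a concentration series for 20 h at 37 °C. Cells lysed in RIPA with protease cocktail, cleared at 12000 rpm, 4 °C. Protein quantified by Bradford, equal amounts run on SDS-PAGE, transferred to PVDF and immunoblotted.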

MDA-MB-231 [15] = assay: Induction of apoptosis in human MDA-MB-231 cells assessed as live cells at 0.1 uM incubated for 24 hrs by annexin V-FITC and propidium iodide staining based flow cytometry analysis (reference value: 96.95 %); assay type: functional
MDA-MB-231 [16] = assay: Induction of apoptosis in human MDA-MB-231 cells assessed as early apoptotic cells at 0.1 uM incubated for 24 hrs by annexin V-FITC and propidium iodide staining based flow cytometry analysis (reference value: 2 %); assay type: functional
[17] = Toxicity in SCID mouse xenografted with MDA-MB-231 cells assessed as change in body weight at 40 mg/kg, po qd for 21 days and measured every 3 days; assay type: organism-based; details: in vivo, 504 h, dose 40 mg/kg/day, time 21 day; how it was run: as §1
MDA-MB-231 [18] = assay: Antimigratory activity against human MDA-MB-231 cells assessed as inhibition of cell migration at 0.3 uM incubated for 20 hrs by wound healing assay; assay type: functional, cell-based
How it was run: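 MDA-MB-231 monolayer grown to confluence, scratched with a sterile pipet tip, rinsed with physiological saline, then given DMEM containing vehicle or compound. Wound imaged after 20 h to assess migration.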

MDA-MB-231 [19] = assay: Inhibition of ERK phosphorylation in human MDA-MB-231 cells at 0.03 to 0.3 uM incubated for 20 hrs by Western blot analysis; assay type: cell-based; details: dose 0.03-0.3 µM; how it was run: as §3
MDA-MB-231 [20] = assay: Inhibition of Fra1 expression in human MDA-MB-231 cells at 0.03 to 0.3 uM incubated for 20 hrs by Western blot analysis; assay type: functional, cell-based; details: dose 0.03-0.3 µM; how it was run: as §3

For CC(=O)O[C@H]1C(=O)[C@@]2(C)[C@H]([C@H](OC(=O)c3ccccc3)[C@]3(O)C[C@H](OC(=O)[C@H](O)[C@@H](NC(=O)c4ccccc4)c4ccccc4)C(C)=C1C3(C)C)[C@]1(OC(C)=O)CO[C@@H]1C[C@@H]2O [PACLITAXEL], the Activity [1] was “Non-Toxic”, the Activity [2] was “Active” and the Activity (MDA-MB-231 [3]) was “Active”. The Activity [4] was “Non-Toxic”.
In the case of Cc1nc(Nc2ncc(C(=O)Nc3c(C)cccc3Cl)s2)cc(N2CCN(CCO)CC2)n1.O [DASATINIB], the Activity (MDA-MB-231 [5]) was 2.45%, the pIC50 (HepG2) was 5.12 and the inhibition (MDA-MB-231 [6]) was “Active”. For the same compound, the pIC50 (MDA-MB-231 [7]) was 6.95, the inhibition (MDA-MB-231 [8]) was “Active” and the inhibition (MDA-MB-231 [9]) was “Active”. For the same compound, the Activity (MDA-MB-231 [10]) was 0.34%, the Activity (MDA-MB-231 [11]) was “Active” and the inhibition (MDA-MB-435 [12]) was “Active”. The pIC50 (MDA-MB-435 [13]) was 5.29, the Activity (MDA-MB-231 [14]) was “Active” and the Activity (MDA-MB-231 [15]) was 92.97%. The Activity (MDA-MB-231 [16]) was 4.24%, the Activity [17] was “Non-Toxic” and the Activity (MDA-MB-231 [18]) was “Active”. The inhibition (MDA-MB-231 [19]) was “Active” and the inhibition (MDA-MB-231 [20]) was “Active”.

Source: ChEMBL document CHEMBL4765233, “From Lead to Drug Candidate: Optimization of 3-(Phenylethynyl)-1H-pyrazolo[3,4-d]pyrimidin-4-amine Derivatives as Agents for the Treatment of Triple Negative Breast Cancer” (J Med Chem, 2016)
